This is a sample that favours compounds with a hit; in the whole collection about 1.7% have one here.
Rpn11 inh: Rpn11 (human) deubiquitinase inhibition; 360,000 tested, 0.59% active; calls only at 20 µM; human 26S proteasome, Ub4-pepOG fluorescence polarization; 20S core pre-blocked with epoxomicin; O00487;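 active = inhibition at 20 µM, scaled to each plate's controls, above about 33%, limit read from the data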
TPT1 inh: inhibitors of Candida albicans tRNA 2'-phosphotransferase TPT1 | recombinant caTPT1, FP RNA substrate dephosphorylation | inhibition, % at 5 µM | 300,000 tested, 0.81% active;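 active = inhibition above the mean of all tested compounds plus 3 SD, set per screening campaign, cut at about 24% in these data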;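 note: plate controls were DMSO alone for no effect and ferristatin control at 100 nM for full effect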
IDE cell inh: inhibitors of human insulin-degrading enzyme in cells; P14735; inhibition, % at 5.59 µM; HEK cells, FAbetaB cleavage, fluorescence polarization; 320,000 tested, 0.41% active;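 active = percent inhibition above the average of all tested compounds plus 3 SD, set per screening campaign, cut at about 16% in these data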;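 note: IDE supplied by intact live HEK cells; FP after avidin binding of uncleaved biotin substrate so inhibition keeps polarization high; 0% = DMSO wells and 100% = 60 µM reference IDE inhibitor Ii1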
HNF4A DNA FP: change in binding of human HNF4 alpha to DNA | HNF4a-FITC DNA binding, fluorescence polarization, 1 h | activity change, % at 10 µM | 360,000 tested, 0.3% active | AID 1224865; in the data active = activity change above about 30%, passing the limit was not always enough
IDE cell activ: boosts human insulin-degrading enzyme activity in HEK cells; activation, % at 5.96 µM; FAbeta-B cleavage, fluorescence polarization; 0% vehicle, 100% cell-free pure enzyme wells; P14735; 340,000 tested, 0.073% active;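 active = activation above the mean of all tested compounds plus 3 SD, set per screening campaign, cut at about 17% in these data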
CSN inh: inhibitors of human CSN-mediated cullin deneddylation | Q92905 | Purified CSN, SCF-Nedd8-OG deneddylation, fluorescence polarization | inhibition, % at 12.5 µM | 360,000 tested, 0.38% active | AID 651999;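 active = pattern-corrected inhibition above about 35%, with an unprinted fluorescence ratio check between 0.5 and 1.5, limit read from the data, passing the limit was not always enough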;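 note: 0% = enzyme with substrate and 100% = substrate without enzyme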
Target sequence (Q92905 whole entry, looked up, one chain of several): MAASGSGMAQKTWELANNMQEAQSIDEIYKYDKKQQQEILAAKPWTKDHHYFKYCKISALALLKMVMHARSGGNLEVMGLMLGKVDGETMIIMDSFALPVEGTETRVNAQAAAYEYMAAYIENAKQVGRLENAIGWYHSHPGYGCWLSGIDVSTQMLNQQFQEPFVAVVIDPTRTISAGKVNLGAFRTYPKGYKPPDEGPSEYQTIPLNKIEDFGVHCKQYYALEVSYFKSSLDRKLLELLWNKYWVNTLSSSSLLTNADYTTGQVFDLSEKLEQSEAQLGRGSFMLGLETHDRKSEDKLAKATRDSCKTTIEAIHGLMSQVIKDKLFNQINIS
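Test system: Human Csn5 produced in HEK293T cells | Compound: 12.5 µM single point | Times: 90 min, room temperature | Signal: Fluorescence polarization readout | Read-out basis: % inhibition of substrate cleavage by Csn5 | Controls: no-enzyme wells high, enzyme-with-substrate wells low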
Rpn11 confirm: Rpn11 inhibition confirmation, single concentration; shares compounds with Rpn11 inh; purified human 26S proteasome, Ub4-pepOG fluorescence polarization; proteasome pretreated with epoxomicin; inhibition, % at 20 µM; 1,900 tested, 29% active; AID 602318
MMP-2 counter: blocks human MMP-2, flagging nonselective RPN11 hits. shares compounds with Rpn11 inh. recombinant MMP-2, FRET peptide cleavage fluorescence. inhibition, % at 20 µM. 1,900 tested, 4% active. AID 602330;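 note: human MMP-2 activated beforehand with APMA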
Thrombin FP: blocks bovine thrombin, flagging nonselective RPN11 hits; shares compounds with Rpn11 inh; bovine thrombin cleavage of Ub4-pepOG, fluorescence polarization; inhibition, % at 20 µM; 1,900 tested, 13% active; AID 602333;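 active = mean inhibition at least 40% at 20 µM, or signal 3 deviations below plate average, so some actives read negative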;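 note: plate controls were thrombin with DMSO for no effect and buffer wells lacking thrombin for full effect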
An asterisk follows results filed as active; i = inactive; · = no result given; + = active, no number. Cut-off read from the data, not from the text of the source, unless noted: active = inhibition above about 40%; inactive = the rest.

SMILES	Rpn11 inh	TPT1 inh	IDE cell inh	HNF4A DNA FP	IDE cell activ	CSN inh	Rpn11 confirm	MMP-2 counter	Thrombin FP
O=C(COc1ccccc1)NCC(=O)Nc1ccncc1	i	0	0	0	2	-2	·	·	·
Fc1ccc(C2CC(c3ccco3)=NN2c2ccccc2)cc1 (configuration not stated)	i	3	2	-1	3	2	·	·	·
Cc1ccc(CNc2oc(-c3ccco3)nc2S(=O)(=O)c2ccccc2)cc1	+	1	2	3	4	5	7	20	0
Cc1cc(C)c2c(n1)SCC(=O)N2CC(=O)Nc1ccc(Br)c(C)c1	i	-2	1	-1	2	4	·	·	·
COc1ccccc1Cc1c(-c2cccc(Cl)c2)nc2ccc(Br)cn12	+	·	·	35	·	15	50*	0	36
CC(C)(C)C(=O)Nc1nnc(SCC(=O)NCc2cccs2)s1	i	-5	7	-2	0	-5	·	·	·
COc1cc(/C=N/Nc2ccc(C(=O)O)cc2)ccc1O	i	-3	0	0	-6	0	·	·	·
N#Cc1c(-c2ccc(F)cc2)cc(-c2ccccc2)nc1SCC(=O)NCC(=O)O	i	-3	4	-1	-4	1	·	·	·
O=C(N/N=C/c1ccc(N2CCOCC2)s1)c1ccc(O)cc1	i	·	·	1	·	11	·	·	·
COc1ccc(-c2nn(CCC(=O)O)cc2/C=C2\SC(N)=NC2=O)cc1	+	11	-5	8	3	-5	38	-5	31
Cc1cccn2c(=O)c3cc(C(N)=S)c(=N)n(CCCN4CCOCC4)c3nc12	+	-4	3	9	-1	37*	4	49*	-3
COc1ccc(CCN=C(C)c2cc(C)c(C)cc2O)cc1OC	i	-3	6	0	3	2	·	·	·
COc1ccc(Cc2c(-c3ccc(C)cc3)nc3c(C)cc(Br)cn23)c(C)c1	+	·	·	18	·	8	22	16	13
CCCCC(=O)Nc1ccc(S(=O)(=O)Nc2nccc(C)n2)cc1	i	-3	2	-3	1	2	·	·	·
CC1(c2nnc(-c3ccccc3)o2)CC(c2ccc(Cl)cc2)=NO1 (configuration not stated)	i	0	3	-3	3	3	·	·	·
CSc1ccc(NC(=O)CSc2nc3[nH]c(=O)cc(O)c3s2)cc1	+	·	-1	-22	0	8	42*	31	18
N#C/C(=C\C1=C(N2CCOCC2)C(=C\c2ccc(Cl)cc2)/CC1)C(=O)Nc1ccccc1F	+	16	6	28	-1	17	56*	3	-34
O=C(O)Cn1c(CCS(=O)(=O)c2ccc(Br)cc2)nc2ccccc21	i	0	0	-4	2	2	·	·	·
CC1c2cc3c(cc2CCN1C(=O)c1cccc(Cl)c1)OCCCO3 (configuration not stated)	i	1	13	5	-18	2	·	·	·
NCCCC[C@H]1CN=C(N)N1CC1CCCCC1	+	0	4	-29	1	2	-12	-3	47*
O=C(N/N=C/c1ccco1)c1ccc(NC(=O)c2ccc(Cl)cc2)cc1	+	-2	6	-7	-1	0	-5	-1	-5
O=C(Nc1ccc2c(c1)OCCO2)C(c1ccnc2ccccc12)n1c(=O)c(-c2ccco2)nc2ccccc21 (configuration not stated)	·	·	·	12	·	10	·	·	·
CCOC(=O)C1CCN(Cc2ccc(F)cc2F)CC1	i	0	4	0	5	1	·	·	·
CCOC(=O)Cn1c(=NC(=O)CN2C(=O)CCC2=O)sc2cc(S(N)(=O)=O)ccc21	i	-3	-5	3	4	4	·	·	·
Cc1nnc(N2CCCC(C(=O)NCc3ccc(OC(C)C)cc3)C2)c2nn(-c3ccccc3)c(C)c12 (configuration not stated)	+	5	0	15	3	7	23	-11	10
SMILES	Rpn11 inh	TPT1 inh	IDE cell inh	HNF4A DNA FP	IDE cell activ	CSN inh	Rpn11 confirm	MMP-2 counter	Thrombin FP
Cc1ccccc1OCC(=O)N1N=C(C(F)(F)F)CC1(O)C(C)(C)C (configuration not stated)	+	-1	1	5	2	3	-1	-12	-7
Cc1c(Cl)cccc1NC(=O)COC(=O)c1c2c(nc3ccccc13)CCN(Cc1ccccc1)C2	+	3	2	4	3	-10	-22	-20	-4
NC(=O)CC(NC(=O)c1ccc(Br)cc1)c1ccc(NC2CCCCCC2)c([N+](=O)[O-])c1 (configuration not stated)	+	0	1	25	-2	14	40*	-11	8
CCCn1c(SC/C(O)=C(\C#N)c2nc3ccccc3[nH]2)n[nH]c1=O	+	13	-9	7	-3	9	34	-10	30
O=C(CSc1cccc2cccnc12)N1CCCC1	+	0	-1	-3	0	2	35	-18	-16
Cc1cc(C(F)(F)F)c(C#N)c(SCC(=O)Nc2nc3cc(Br)ccc3s2)n1	+	15	-4	3	-2	11	30	7	-13
CCOC(=O)N1CCC(=NNc2nc3ccccc3s2)CC1	i	0	6	2	-4	-2	·	·	·
Cc1cccc(-n2cnc(C(=O)N/N=C\c3ccc(Br)cc3)c2)n1	+	-4	7	3	0	15	-8	-39	-14
COCCOC(=O)C1=C(C)NC(=O)NC1c1ccc(-c2cc(Cl)ccc2Cl)o1 (configuration not stated)	+	3	4	16	·	-3	33	-27	16
CN1CCN(C(c2ccc(Cl)cc2)c2cc(Cl)c3cccnc3c2O)CC1 (configuration not stated)	+	0	-14	0	10	2	44*	28	-8
COc1cccc(N(C(=O)c2nc3nccc(C)n3n2)c2nc3ccccc3s2)c1	i	0	-2	-3	3	0	·	·	·
